The subject of one test is HT-29. The test is described as follows: Antiproliferative activity against human HT-29 cells assessed as cell growth inhibition at 10 uM incubated for 48 hrs by SRB assay relative to control. The class given is functional. Particulars: read-out: GI. Summed up:
(§1)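 Cells plated in 96-well plates at […] cells/well and preincubated 24 h at 37 °C, 5% CO2. Time-zero plates were TCA-fixed. Compound was diluted in medium with 50 µg/mL gentamicin and cells exposed for 48 h. Adherent cells fixed with 10% final TCA; suspension cells with 16% final TCA. Plates stained with 0.4% SRB in 1% acetic acid, dye solubilized in 10 mM Trizma, absorbance read at 515 nm. Percent growth calculated against time-zero and control.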
A general note: The SRB assay estimates cell density from bound dye.
On to `Cc1nc2c(cnn2-c2ccccc2)c(=O)n1-c1ccc(N2C(=O)c3ccccc3C2=O)cc1`, for which the inhibition of growth at 10 µM is less than 15%.

The next test relates to NCI-H322M. The test is described as follows: Antiproliferative activity against human NCI-H322M cells assessed as cell growth inhibition at 10 uM incubated for 48 hrs by SRB assay relative to control. The class given is functional. Particulars: read-out: GI.
On to `Cc1nc2c(cnn2-c2ccccc2)c(=O)n1-c1ccc(N2C(=O)c3ccccc3C2=O)cc1`, for which the inhibition of growth at 10 µM was less than 15%.

The test system of a further test is MOLT-4. The test can be described thus: Antiproliferative activity against human MOLT-4 cells assessed as cell growth inhibition at 10 uM incubated for 48 hrs by SRB assay relative to control. Particulars: read-out: GI. The format is functional.
Turning to `Cc1nc2c(cnn2-c2ccccc2)c(=O)n1-c1ccc(N2C(=O)c3ccccc3C2=O)cc1`, the inhibition of growth at 10 µM is less than 15%.

In the next test the test system is HOP-92. The test can be described thus: Antiproliferative activity against human HOP-92 cells assessed as cell growth inhibition at 10 uM incubated for 48 hrs by SRB assay relative to control. The class given is functional. Particulars: read-out: GI. Put shortly: as §1
Consider `Cc1nc2c(cnn2-c2ccccc2)c(=O)n1-c1ccc(N2C(=O)c3ccccc3C2=O)cc1`, for which the inhibition of growth at 10 µM was less than 15%.

A further test has as its system PC-3. The test is described as follows: Antiproliferative activity against human PC-3 cells assessed as cell growth inhibition at 10 uM incubated for 48 hrs by SRB assay relative to control. The format is functional. Particulars: read-out: GI.
On to `Cc1nc2c(cnn2-c2ccccc2)c(=O)n1-c1ccc(N2C(=O)c3ccccc3C2=O)cc1`, for which the inhibition of growth at 10 µM is less than 15%.

For another test, the system named is KM12. The test can be described thus: Antiproliferative activity against human KM12 cells assessed as cell growth inhibition at 10 uM incubated for 48 hrs by SRB assay relative to control. Particulars: read-out: GI. The format is functional. Put shortly: as §1
Regarding `Cc1nc2c(cnn2-c2ccccc2)c(=O)n1-c1ccc(N2C(=O)c3ccccc3C2=O)cc1`, the inhibition of growth at 10 µM is less than 15%.

The test system of the next test is OVCAR-5. The test can be described thus: Antiproliferative activity against human OVCAR-5 cells assessed as cell growth inhibition at 10 uM incubated for 48 hrs by SRB assay relative to control. The class given is functional. Particulars: read-out: GI. Summed up:
as §1
For `Cc1nc2c(cnn2-c2ccccc2)c(=O)n1-c1ccc(N2C(=O)c3ccccc3C2=O)cc1`, the inhibition of growth at 10 µM is less than 15%.

For the next test, the system named is COLO 205. The test is described as follows: Antiproliferative activity against human COLO 205 cells assessed as cell growth inhibition at 10 uM incubated for 48 hrs by SRB assay relative to control. Particulars: read-out: GI. The format is functional.
In the case of `Cc1nc2c(cnn2-c2ccccc2)c(=O)n1-c1ccc(N2C(=O)c3ccccc3C2=O)cc1`, the inhibition of growth at 10 µM was less than 15%.

A further test relates to SNB-19. The test can be described thus: Antiproliferative activity against human SNB-19 cells assessed as cell growth inhibition at 10 uM incubated for 48 hrs by SRB assay relative to control. The class given is functional. Particulars: read-out: GI. Put shortly:
(§2)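 Cells pre-incubated 24 h at 37°C, 5% CO2, then exposed to compound (DMSO stock diluted in medium with 50 µg/mL gentamicin) for 48 h. Adherent cells fixed with cold TCA (final 10%, 60 min, 4°C); suspension cells fixed with 16% TCA final. Stained with 0.4% SRB in 1% acetic acid for 10 min, dye solubilized in 10 mM Trizma base, absorbance read at 515 nm. Growth calculated against time-zero and untreated control plates.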
For the compound `Cc1nc2c(cnn2-c2ccccc2)c(=O)n1-c1ccc(N2C(=O)c3ccccc3C2=O)cc1`, the inhibition of growth at 10 µM was less than 15%.

For another test, the system named is OVCAR-8. The test can be described thus: Antiproliferative activity against human OVCAR-8 cells assessed as cell growth inhibition at 10 uM incubated for 48 hrs by SRB assay relative to control. Particulars: read-out: GI. The class given is functional.
`Cc1nc2c(cnn2-c2ccccc2)c(=O)n1-c1ccc(N2C(=O)c3ccccc3C2=O)cc1`: the inhibition of growth at 10 µM is less than 15%.

The subject of the next test is SNB-75. The test is described as follows: Antiproliferative activity against human SNB-75 cells assessed as cell growth inhibition at 10 uM incubated for 48 hrs by SRB assay relative to control. The class given is functional. Particulars: read-out: GI. Summed up: as §2
Turning to `Cc1nc2c(cnn2-c2ccccc2)c(=O)n1-c1ccc(N2C(=O)c3ccccc3C2=O)cc1`, the inhibition of growth at 10 µM is less than 15%.

The subject of a further test is RPMI-8226. The test is described as follows: Antiproliferative activity against human RPMI-8226 cells assessed as cell growth inhibition at 10 uM incubated for 48 hrs by SRB assay relative to control. The class given is functional. Particulars: read-out: GI.
On to `Cc1nc2c(cnn2-c2ccccc2)c(=O)n1-c1ccc(N2C(=O)c3ccccc3C2=O)cc1`, for which the inhibition of growth at 10 µM was less than 15%.

The test system of a further test is MCF7. The test can be described thus: Antiproliferative activity against human MCF7 cells assessed as cell growth inhibition at 10 uM incubated for 48 hrs by SRB assay relative to control. The format is functional. Particulars: read-out: GI.
Consider `Cc1nc2c(cnn2-c2ccccc2)c(=O)n1-c1ccc(N2C(=O)c3ccccc3C2=O)cc1`, for which the inhibition of growth at 10 µM is less than 15%.

For another test, the system named is NCI/ADR-RES. The test can be described thus: Antiproliferative activity against human NCI-ADR-RES cells assessed as cell growth inhibition at 10 uM incubated for 48 hrs by SRB assay relative to control. The format is functional. Particulars: read-out: GI.
In the case of `Cc1nc2c(cnn2-c2ccccc2)c(=O)n1-c1ccc(N2C(=O)c3ccccc3C2=O)cc1`, the inhibition of growth at 10 µM is less than 15%.

The test system of a further test is NCI-H226. The test can be described thus: Antiproliferative activity against human NCI-H226 cells assessed as cell growth inhibition at 10 uM incubated for 48 hrs by SRB assay relative to control. Particulars: read-out: GI. The format is functional. Put shortly: as §1
On to `Cc1nc2c(cnn2-c2ccccc2)c(=O)n1-c1ccc(N2C(=O)c3ccccc3C2=O)cc1`, for which the inhibition of growth at 10 µM is less than 15%.

For another test, the system named is DU-145. The test can be described thus: Antiproliferative activity against human DU-145 cells assessed as cell growth inhibition at 10 uM incubated for 48 hrs by SRB assay relative to control. The class given is functional. Particulars: read-out: GI.
For the compound `Cc1nc2c(cnn2-c2ccccc2)c(=O)n1-c1ccc(N2C(=O)c3ccccc3C2=O)cc1`, the inhibition of growth at 10 µM is less than 15%.

The next test concerns SF-268. The test is described as follows: Antiproliferative activity against human SF-268 cells assessed as cell growth inhibition at 10 uM incubated for 48 hrs by SRB assay relative to control. Particulars: read-out: GI. The class given is functional.
Consider `Cc1nc2c(cnn2-c2ccccc2)c(=O)n1-c1ccc(N2C(=O)c3ccccc3C2=O)cc1`, for which the inhibition of growth at 10 µM is less than 15%.
